Reference: ChEMBL document CHEMBL1250476, “Synthesis and antifungal evaluation of novel triazole derivatives as inhibitors of cytochrome P450 14alpha-demethylase” (2010)
≈ marks a conversion by molar mass, not a printed value. Values belong to the compound of their own block, whether it stands above or below them.

How the values were obtained:
Type in all cases: functional
Candida albicans [1] = assay: Antifungal activity against Candida albicans SC5314 after 24 hrs by micro-broth dilution method; details: SC5314, 24 h
How it was run: (§1)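 Broth microdilution per NCCLS on Candida albicans. Compounds were dissolved in DMSO, serially diluted in growth medium, inoculated and incubated at 35 °C. Growth was read at 24 h, and MIC80 was taken as the first well with about 80% growth reduction relative to the drug-free control. Values are the mean of three replicates.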

Candida albicans [2] = assay: Antifungal activity against Candida albicans Y0109 after 24 hrs by micro-broth dilution method; details: Y0109, 24 h; how it was run: as §1
Cryptococcus neoformans = assay: Antifungal activity against Cryptococcus neoformans after 72 hrs by micro-broth dilution method
How it was run: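 Cryptococcus neoformans tested by NCCLS micro-broth dilution. Compounds were dissolved in DMSO, serially diluted in medium, inoculated and incubated at 35 °C. MIC80 was read at 72 h as the first well showing approximately 80% growth reduction compared with the drug-free well. Values are the mean of three replicate tests.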

Candida parapsilosis = assay: Antifungal activity against Candida parapsilosis by micro-broth dilution method; details: Lodderomyces parapsilosis
How it was run: (§2)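 MIC80 by broth microdilution in 96-well format following NCCLS. Compounds were dissolved in DMSO, serially diluted in growth medium, inoculated and incubated at 35 °C. The endpoint was the first well with about 80% growth reduction versus the drug-free well. Values are means of three replicate tests.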

Candida tropicalis = assay: Antifungal activity against Candida tropicalis by micro-broth dilution method; how it was run: as §2
Trichophyton rubrum = assay: Antifungal activity against Trichophyton rubrum by micro-broth dilution method; how it was run: as §2
Kluyveromyces marxianus = assay: Antifungal activity against Candida kefyr by micro-broth dilution method; how it was run: as §2
Aspergillus fumigatus = assay: Antifungal activity against Aspergillus fumigatus by micro-broth dilution method; how it was run: as §2

Compound: OC(CN(Cc1cn(Cc2ccccc2Cl)nn1)C1CC1)(Cn1cncn1)c1ccc(F)cc1F (stereo not drawn)
MIC (Candida albicans [1]): < 0.125 µg/mL
MIC (Candida albicans [2]): 0.0625 µg/mL (≈ 0.125 µM)
MIC (Cryptococcus neoformans): 4 µg/mL (≈ 8 µM)
MIC (Candida parapsilosis): 0.25 µg/mL (≈ 0.5 µM)
MIC (Candida tropicalis): < 0.125 µg/mL
MIC (Trichophyton rubrum): < 0.125 µg/mL
MIC (Kluyveromyces marxianus): 0.0156 µg/mL (≈ 0.0312 µM)
MIC (Aspergillus fumigatus): > 64 µg/mL

Compound: CCC(C)n1ncn(-c2ccc(N3CCN(c4ccc(OCC5COC(Cn6cncn6)(c6ccc(Cl)cc6Cl)O5)cc4)CC3)cc2)c1=O (stereo not drawn) [ITRACONAZOLE]
MIC (Candida albicans [1]): < 0.0625 µg/mL
MIC (Candida albicans [2]): 0.0625 µg/mL (≈ 0.0886 µM)
MIC (Cryptococcus neoformans): 0.125 µg/mL (≈ 0.177 µM)
MIC (Candida parapsilosis): 0.0625 µg/mL (≈ 0.0886 µM)
MIC (Candida tropicalis): < 0.0625 µg/mL
MIC (Trichophyton rubrum): 0.0625 µg/mL (≈ 0.0886 µM)
MIC (Kluyveromyces marxianus): 0.0625 µg/mL (≈ 0.0886 µM)
MIC (Aspergillus fumigatus): 2 µg/mL (≈ 2.83 µM)

Compound: OC(CN(Cc1cn(Cc2ccc(Br)cc2)nn1)C1CC1)(Cn1cncn1)c1ccc(F)cc1F (stereo not drawn)
MIC (Candida albicans [1]): 0.25 µg/mL (≈ 0.459 µM)
MIC (Candida albicans [2]): 0.0156 µg/mL (≈ 0.0287 µM)
MIC (Cryptococcus neoformans): 16 µg/mL (≈ 29.4 µM)
MIC (Candida parapsilosis): 1 µg/mL (≈ 1.84 µM)
MIC (Candida tropicalis): 0.5 µg/mL (≈ 0.918 µM)
MIC (Trichophyton rubrum): 1 µg/mL (≈ 1.84 µM)
MIC (Kluyveromyces marxianus): 0.0156 µg/mL (≈ 0.0287 µM)
MIC (Aspergillus fumigatus): > 64 µg/mL

Compound: OC(CN(Cc1cn(C2CCCCC2)nn1)C1CC1)(Cn1cncn1)c1ccc(F)cc1F (stereo not drawn)
MIC (Candida albicans [1]): 4 µg/mL (≈ 8.74 µM)
MIC (Candida albicans [2]): 0.0625 µg/mL (≈ 0.137 µM)
MIC (Cryptococcus neoformans): 2 µg/mL (≈ 4.37 µM)
MIC (Candida parapsilosis): 1 µg/mL (≈ 2.19 µM)
MIC (Candida tropicalis): 1 µg/mL (≈ 2.19 µM)
MIC (Trichophyton rubrum): 2 µg/mL (≈ 4.37 µM)
MIC (Kluyveromyces marxianus): 0.25 µg/mL (≈ 0.546 µM)
MIC (Aspergillus fumigatus): 32 µg/mL (≈ 69.9 µM)

Compound: Cc1ccc(Cn2cc(CN(CC(O)(Cn3cncn3)c3ccc(F)cc3F)C3CC3)nn2)cc1 (stereo not drawn)
MIC (Candida albicans [1]): < 0.125 µg/mL
MIC (Candida albicans [2]): 0.0156 µg/mL (≈ 0.0325 µM)
MIC (Cryptococcus neoformans): 1 µg/mL (≈ 2.09 µM)
MIC (Candida parapsilosis): < 0.125 µg/mL
MIC (Candida tropicalis): < 0.125 µg/mL
MIC (Trichophyton rubrum): < 0.125 µg/mL
MIC (Kluyveromyces marxianus): 0.0156 µg/mL (≈ 0.0325 µM)
MIC (Aspergillus fumigatus): 64 µg/mL (≈ 133 µM)

Compound: C[C@@H]1[C@H](O)[C@@H](C)/C=C/C=C/C=C/C=C/C=C/C=C/C=C/[C@H](O[C@@H]2O[C@H](C)[C@@H](O)[C@H](N)[C@@H]2O)C[C@@H]2O[C@](O)(C[C@@H](O)C[C@@H](O)[C@H](O)CC[C@@H](O)C[C@@H](O)CC(=O)O[C@H]1C)C[C@H](O)[C@H]2C(=O)O [AMPHOTERICIN B]
MIC (Candida albicans [1]): 8 µg/mL (≈ 8.66 µM)
MIC (Candida albicans [2]): 4 µg/mL (≈ 4.33 µM)
MIC (Cryptococcus neoformans): 4 µg/mL (≈ 4.33 µM)
MIC (Candida parapsilosis): 0.125 µg/mL (≈ 0.135 µM)
MIC (Candida tropicalis): 0.25 µg/mL (≈ 0.271 µM)
MIC (Trichophyton rubrum): 1 µg/mL (≈ 1.08 µM)
MIC (Kluyveromyces marxianus): 0.25 µg/mL (≈ 0.271 µM)
MIC (Aspergillus fumigatus): 32 µg/mL (≈ 34.6 µM)

Compound: CC(C)N(Cc1cn(Cc2cccc([N+](=O)[O-])c2)nn1)CC(O)(Cn1cncn1)c1ccc(F)cc1F (stereo not drawn)
MIC (Candida albicans [1]): < 0.125 µg/mL
MIC (Candida albicans [2]): 0.0625 µg/mL (≈ 0.122 µM)
MIC (Cryptococcus neoformans): 32 µg/mL (≈ 62.4 µM)
MIC (Candida parapsilosis): 2 µg/mL (≈ 3.9 µM)
MIC (Candida tropicalis): 4 µg/mL (≈ 7.8 µM)
MIC (Trichophyton rubrum): 1 µg/mL (≈ 1.95 µM)
MIC (Kluyveromyces marxianus): 0.25 µg/mL (≈ 0.488 µM)
MIC (Aspergillus fumigatus): > 64 µg/mL

Other lines, results leading:

MIC (Candida albicans [1]): < 0.125 µg/mL
MIC (Candida albicans [2]): 0.0625 µg/mL (≈ 0.122 µM)
MIC (Cryptococcus neoformans): 32 µg/mL (≈ 62.4 µM)
MIC (Candida parapsilosis): 8 µg/mL (≈ 15.6 µM)
MIC (Candida tropicalis): 2 µg/mL (≈ 3.9 µM)
MIC (Trichophyton rubrum): 1 µg/mL (≈ 1.95 µM)
MIC (Kluyveromyces marxianus): 0.0625 µg/mL (≈ 0.122 µM)
MIC (Aspergillus fumigatus): > 64 µg/mL
Compound: CC(C)N(Cc1cn(Cc2ccccc2[N+](=O)[O-])nn1)CC(O)(Cn1cncn1)c1ccc(F)cc1F (stereo not drawn)

MIC (Candida albicans [1]): < 0.125 µg/mL
MIC (Candida albicans [2]): 0.25 µg/mL (≈ 0.477 µM)
MIC (Cryptococcus neoformans): 32 µg/mL (≈ 61.1 µM)
MIC (Candida parapsilosis): 1 µg/mL (≈ 1.91 µM)
MIC (Candida tropicalis): 2 µg/mL (≈ 3.82 µM)
MIC (Trichophyton rubrum): 1 µg/mL (≈ 1.91 µM)
MIC (Kluyveromyces marxianus): 0.25 µg/mL (≈ 0.477 µM)
MIC (Aspergillus fumigatus): > 64 µg/mL
Compound: CC(C)N(Cc1cn(Cc2ccc(C(C)(C)C)cc2)nn1)CC(O)(Cn1cncn1)c1ccc(F)cc1F (stereo not drawn)

MIC (Candida albicans [1]): 1 µg/mL (≈ 2.07 µM)
MIC (Candida albicans [2]): 0.25 µg/mL (≈ 0.517 µM)
MIC (Cryptococcus neoformans): 16 µg/mL (≈ 33.1 µM)
MIC (Candida parapsilosis): 4 µg/mL (≈ 8.27 µM)
MIC (Candida tropicalis): 1 µg/mL (≈ 2.07 µM)
MIC (Trichophyton rubrum): 2 µg/mL (≈ 4.14 µM)
MIC (Kluyveromyces marxianus): 0.0625 µg/mL (≈ 0.129 µM)
MIC (Aspergillus fumigatus): > 64 µg/mL
Compound: OC(CN(Cc1cn(Cc2ccc(F)cc2)nn1)C1CC1)(Cn1cncn1)c1ccc(F)cc1F (stereo not drawn)

MIC (Candida albicans [1]): < 0.125 µg/mL
MIC (Candida albicans [2]): 0.25 µg/mL (≈ 0.49 µM)
MIC (Cryptococcus neoformans): 16 µg/mL (≈ 31.3 µM)
MIC (Candida parapsilosis): 1 µg/mL (≈ 1.96 µM)
MIC (Candida tropicalis): 0.25 µg/mL (≈ 0.49 µM)
MIC (Trichophyton rubrum): 0.5 µg/mL (≈ 0.979 µM)
MIC (Kluyveromyces marxianus): 0.0039 µg/mL (≈ 0.00764 µM)
MIC (Aspergillus fumigatus): > 64 µg/mL
Compound: O=[N+]([O-])c1ccc(Cn2cc(CN(CC(O)(Cn3cncn3)c3ccc(F)cc3F)C3CC3)nn2)cc1 (stereo not drawn)

MIC (Candida albicans [1]): 0.0625 µg/mL (≈ 0.12 µM)
MIC (Candida albicans [2]): < 0.125 µg/mL
MIC (Cryptococcus neoformans): 4 µg/mL (≈ 7.67 µM)
MIC (Candida parapsilosis): 0.25 µg/mL (≈ 0.479 µM)
MIC (Candida tropicalis): 16 µg/mL (≈ 30.7 µM)
MIC (Trichophyton rubrum): 4 µg/mL (≈ 7.67 µM)
MIC (Kluyveromyces marxianus): 1 µg/mL (≈ 1.92 µM)
MIC (Aspergillus fumigatus): > 64 µg/mL
Compound: CC(C)(C)c1ccc(Cn2cc(CN(CC(O)(Cn3cncn3)c3ccc(F)cc3F)C3CC3)nn2)cc1 (stereo not drawn)

MIC (Candida albicans [1]): 1 µg/mL (≈ 2.08 µM)
MIC (Candida albicans [2]): 0.0625 µg/mL (≈ 0.13 µM)
MIC (Cryptococcus neoformans): 8 µg/mL (≈ 16.6 µM)
MIC (Candida parapsilosis): 2 µg/mL (≈ 4.15 µM)
MIC (Candida tropicalis): 0.25 µg/mL (≈ 0.519 µM)
MIC (Trichophyton rubrum): 0.25 µg/mL (≈ 0.519 µM)
MIC (Kluyveromyces marxianus): 1 µg/mL (≈ 2.08 µM)
MIC (Aspergillus fumigatus): > 64 µg/mL
Compound: Cc1ccc(Cn2cc(CN(CC(O)(Cn3cncn3)c3ccc(F)cc3F)C(C)C)nn2)cc1 (stereo not drawn)

MIC (Candida albicans [1]): < 0.125 µg/mL
MIC (Candida albicans [2]): 0.0039 µg/mL (≈ 0.00761 µM)
MIC (Cryptococcus neoformans): 16 µg/mL (≈ 31.2 µM)
MIC (Candida parapsilosis): 4 µg/mL (≈ 7.8 µM)
MIC (Candida tropicalis): 1 µg/mL (≈ 1.95 µM)
MIC (Trichophyton rubrum): 2 µg/mL (≈ 3.9 µM)
MIC (Kluyveromyces marxianus): 0.25 µg/mL (≈ 0.488 µM)
MIC (Aspergillus fumigatus): > 64 µg/mL
Compound: CC(C)N(Cc1cn(Cc2ccc([N+](=O)[O-])cc2)nn1)CC(O)(Cn1cncn1)c1ccc(F)cc1F (stereo not drawn)

MIC (Candida albicans [1]): < 0.125 µg/mL
MIC (Candida albicans [2]): 0.0625 µg/mL (≈ 0.136 µM)
MIC (Cryptococcus neoformans): 16 µg/mL (≈ 34.8 µM)
MIC (Candida parapsilosis): 2 µg/mL (≈ 4.35 µM)
MIC (Candida tropicalis): 0.5 µg/mL (≈ 1.09 µM)
MIC (Trichophyton rubrum): 1 µg/mL (≈ 2.18 µM)
MIC (Kluyveromyces marxianus): 0.25 µg/mL (≈ 0.544 µM)
MIC (Aspergillus fumigatus): > 64 µg/mL
Compound: CC(C)N(Cc1cn(C2CCCCC2)nn1)CC(O)(Cn1cncn1)c1ccc(F)cc1F (stereo not drawn)

MIC (Candida albicans [1]): < 0.125 µg/mL
MIC (Candida albicans [2]): 0.0625 µg/mL (≈ 0.104 µM)
MIC (Cryptococcus neoformans): 2 µg/mL (≈ 3.32 µM)
MIC (Candida parapsilosis): 0.5 µg/mL (≈ 0.831 µM)
MIC (Candida tropicalis): < 0.125 µg/mL
MIC (Trichophyton rubrum): 0.25 µg/mL (≈ 0.415 µM)
MIC (Kluyveromyces marxianus): 0.25 µg/mL (≈ 0.415 µM)
MIC (Aspergillus fumigatus): > 64 µg/mL
Compound: CCCCCCCCCCCCCCCCn1cc(CN(CC(O)(Cn2cncn2)c2ccc(F)cc2F)C(C)C)nn1 (stereo not drawn)
